For one assay, the species on record is Homo sapiens. Briefly: Inhibition of thioredoxin reductase (unknown origin) at 50 uM measured after 5 mins by DTNB reduction assay relative to control. The method, boiled down:
(§1)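 TrxR inhibition was screened at 50 μM as % inhibition, and IC50 values are reported in μM. Curcumin was run as positive control. The procedure follows a previously described method.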

The test system of another assay is A549. Description: Cytotoxicity against human A549 cells by MTT assay. The class given is functional, cell-based. The essentials: (§2)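 Tetrazolium-based colorimetric (MTT) read-out of tumour-cell viability, run on A549 and A2780 lines.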
The subject of another assay is A2780. Briefly: Cytotoxicity against human A2780 cells by MTT assay. Type of assay: functional, cell-based. The essentials:
as §2

Assay [1] can be described thus: Inhibition of thioredoxin reductase (unknown origin) measured after 5 mins by DTNB reduction assay. More on the design: species or system Homo sapiens. The essentials:
as §1

For the molecule `COc1cc(/C=C/C(=O)CC(=O)/C=C/c2ccc(O)c(OC)c2)ccc1O`, in the assay listed under Homo sapiens, the inhibition worked out at 25%.

Consider `COC(=O)[C@@H]1C[C@]2(O)c3ccccc3N3C(=O)C4(CC4)N([C@@H](OC)c4nc5ccccc5c(=O)n41)[C@H]32`, for which the inhibition in the assay listed under Homo sapiens turned out to be 83%. Further, the values for the IC50 (with A549; in the assay with A2780; in assay [1]) were greater than 50 µM, greater than 50 µM and 13 µM, respectively.

`CC[C@H](C)[C@H]1C(=O)N2c3ccccc3[C@@]3(O)C[C@H]4C(=O)N[C@H](c5nc6ccccc6c(=O)n54)N1[C@H]23` displayed an inhibition in the assay filed under Homo sapiens of 43%. The IC50 in the assay with A549 and in the assay with A2780 was greater than 50 µM in each case.

With `C[C@H]1C(=O)N2c3ccccc3[C@@]34C[C@H]5C(=O)N(CN1[C@H]23)[C@@H](O4)c1nc2ccccc2c(=O)n15`, the inhibition in the assay listed under Homo sapiens was determined as 64%. The IC50 in the assay on A549 was greater than 50 µM; in the assay with A2780, greater than 50 µM; in assay [1], 20 µM.

With `C[C@@H]1N[C@@H]2N(C1=O)c1ccccc1[C@@]2(O)C[C@H]1C(=O)NCc2nc3ccccc3c(=O)n21`, the inhibition in the assay filed under Homo sapiens turned out to be 27%. The IC50 in the assay with A549 and with A2780 was greater than 50 µM throughout.

`O=C1NCc2nc3ccccc3c(=O)n2[C@H]1C[C@@]12OCN3[C@@H]1N(C(=O)C31CC1)c1ccccc12`: in the assay filed under Homo sapiens, the inhibition amounted to 51%. Besides, the IC50 with A549 and with A2780 was greater than 50 µM throughout.

As for `CC[C@H](C)[C@@H]1C(=O)N2c3ccccc3[C@@]3(O)C[C@H](n4cnc5ccccc5c4=O)C(=O)N1[C@@H]23`, the inhibition in the assay filed under Homo sapiens was 62%. The half-inhibitory concentration (IC50) with A549 and with A2780 was greater than 50 µM each time.

On to `O=C1N[C@H]2O[C@@]3(C[C@@H]1n1c2nc2ccccc2c1=O)c1ccccc1N1C(=O)C2(CC2)N[C@H]13`, for which the inhibition in the assay filed under Homo sapiens worked out at 47%. The IC50 with A549 and with A2780 was greater than 50 µM throughout.

`C[C@H]1C(=O)N2c3ccccc3[C@@]3(O)C[C@H]4C(=O)N[C@H](c5nc6ccccc6c(=O)n54)N1[C@H]23` had an inhibition in the assay filed under Homo sapiens of 38%. Further, the IC50 in the assay on A549 and in the assay on A2780 was greater than 50 µM throughout.

Take `O=C1NCc2nc3ccccc3c(=O)n2[C@H]1C[C@]1(O)c2ccccc2N2C(=O)C3(CC3)N[C@H]21`: the inhibition in the assay filed under Homo sapiens was 28%. In addition, the IC50 in the assay on A549 and in the assay with A2780 was greater than 50 µM in each case.

In the assay filed under Homo sapiens, `O=C1N[C@@H]2c3nc4ccccc4c(=O)n3[C@H]1C[C@]1(O)c3ccccc3N3C(=O)C4(CC4)N2[C@H]31` displayed an inhibition of 17%. Further, the IC50 in the assay on A549 and in the assay on A2780 was greater than 50 µM throughout.

For `O=C1[C@@H]2C[C@@]34O[C@@H](c5nc6ccccc6c(=O)n52)N1CN1[C@@H]3N(C(=O)C12CC2)c1ccccc14`, the inhibition in the assay listed under Homo sapiens stood at 83%. In addition, the IC50 is greater than 50 µM with A549, greater than 50 µM with A2780 and 12 µM in assay [1].

As for `C=CC(C)(C)[C@@]12C=C(OC)C(=O)N3[C@@H](C)C(=O)N[C@]31N(O)c1ccccc12`, the inhibition in the assay listed under Homo sapiens worked out at 76%. The figures for the IC50 (in the assay with A549; in the assay with A2780; in assay [1]) were greater than 50 µM, greater than 50 µM and 13 µM, respectively.

Regarding `O=C1NCc2nc3c(O)cccc3c(=O)n2[C@H]1Cc1c[nH]c2ccccc12`, the inhibition in the assay listed under Homo sapiens was determined as 55%. The IC50 in the assay on A549 and in the assay on A2780 was greater than 50 µM throughout.

As to `C=CC(C)(C)[C@@]12C=C(OC)C(=O)N3[C@@H](C)C(=O)N[C@]31N(OC)c1ccccc12`, the inhibition in the assay filed under Homo sapiens stood at 13%. Besides, the IC50 with A549 and in the assay on A2780 was greater than 50 µM throughout.

Source of the values: ChEMBL document CHEMBL4002581, “Versiquinazolines A-K, Fumiquinazoline-Type Alkaloids from the Gorgonian-Derived Fungus Aspergillus versicolor LZD-14-1” (J Nat Prod, 2016).
